Test results from ChEMBL document CHEMBL5705894, “SB1518, a novel macrocyclic pyrimidine-based JAK2 inhibitor for the treatment of myeloid and lymphoid malignancies” (Leukemia, 2011).
Calls of active or inactive are those of the source. The rule behind the calls is not given here.

Assays:
[1] = tested on: Tyrosine-protein kinase JAK2 (Mus musculus), Q62120 [V617F]; assay: Inhibition of JAK2 V617F mutant transfected in mouse BaF3 cells assessed as increased JAK2 phosphorylation at Y1007/8 at 8 to 1000 nM incubated for 3 hrs by Western blotting analysis; format: cell-based; settings: dose 8-1000 nM
[2] = tested on: Tyrosine-protein kinase JAK2 (Mus musculus), Q62120 [V617F]; assay: Inhibition of JAK2 V617F mutant expressed in mouse BaF3 cells assessed as reduction of STAT5 phosphorylation at Y694 by Western blotting analysis; format: cell-based
SET-2 = assay: Induction of apoptosis in human SET2 cells assessed as activation of caspase-3/7 incubated for 16 hrs; format: functional, cell-based
In short: (§1)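 SET-2 and Karpas 1106P cells were exposed to graded drug concentrations for 16 h. Apoptosis was read as caspase-3/7 activation.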

Karpas-1106P [3] = assay: Induction of apoptosis in human KARPAS-1106P cells assessed as activation of caspase-3/7 incubated for 16 hrs; format: functional, cell-based; in short: as §1
Karpas-1106P [4] = assay: Induction of cell cycle arrest in human KARPAS-1106P cells expressing JAK2 assessed as accumulation of cells at G0/1 phase incubated for 24 hrs by PI staining based flow cytometry; format: functional
In short: (§2)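 Cells were fixed in 70% ice-cold ethanol and stained with propidium iodide, then analysed by flow cytometry for cell-cycle distribution.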

Karpas-1106P [5] = assay: Induction of cell cycle arrest in human KARPAS-1106P cells expressing JAK2 assessed as decrease in accumulation of cells at S phase incubated for 24 hrs by PI staining based flow cytometry; format: functional; in short: as §2
[6] = tested on: KATO III stomach cancer cell line; assay: Antiproliferative activity against human KATO III stomach cancer cell line assessed as inhibition of cell viability incubated for 48 hrs by CellTiterGlo assay; format: functional, cell-based
In short: (§3)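 Cells seeded at 30–50% confluency in 96-well plates, then treated the next day in triplicate at up to 10 μM for 48 h. Viability read by CellTiter-Glo luminescence. IC50 taken from fitted dose–response curves.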

SNU-387 = assay: Antiproliferative activity against human SNU-387 cells assessed as inhibition of cell viability incubated for 48 hrs by CellTiterGlo assay; format: functional, cell-based; settings: SNU-387, 48 h; in short: as §3
CHL-1 = assay: Antiproliferative activity against human CHL-1 cells assessed as inhibition of cell viability incubated for 48 hrs by CellTiterGlo assay; format: functional, cell-based; settings: CHL-1, 48 h; in short: as §3
COLO 205 = assay: Antiproliferative activity against human COLO 205 cells assessed as inhibition of cell viability incubated for 48 hrs by CellTiterGlo assay; format: functional, cell-based; settings: COLO 205, 48 h; in short: as §3
T47D = assay: Antiproliferative activity against human T47D cells assessed as inhibition of cell viability incubated for 48 hrs by CellTiterGlo assay; format: functional, cell-based
In short: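 Cells from ATCC, grown per supplier guidance, were seeded at 30–50% confluency and dosed the next day in triplicate at concentrations up to 10 μM for 48 h. Viability was read by luminescent ATP (CellTiter-Glo), and IC50 was fitted from dose–response curves.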

LNCaP = assay: Antiproliferative activity against human LNCaP cells assessed as inhibition of cell viability incubated for 48 hrs by CellTiterGlo assay; format: functional, cell-based; in short: as §3
PC-3 = assay: Antiproliferative activity against human PC-3 cells assessed as inhibition of cell viability incubated for 48 hrs by CellTiterGlo assay; format: functional, cell-based; settings: PC-3, 48 h; in short: as §3
A2780 = assay: Antiproliferative activity against human A2780 cells assessed as inhibition of cell viability incubated for 48 hrs by CellTiterGlo assay; format: functional, cell-based; settings: A2780, 48 h; in short: as §3
U-266 = assay: Antiproliferative activity against human U-266 cells assessed as inhibition of cell viability incubated for 48 hrs by CellTiterGlo assay; format: functional, cell-based; settings: U-266, 48 h; in short: as §3
Karpas-1106P [7] = assay: Antiproliferative activity against human KARPAS-1106P cells harboring JAK2 assessed as inhibition of cell viability incubated for 48 hrs by CellTiterGlo assay; format: functional, cell-based; in short: as §3
BaF3 = assay: Antiproliferative activity against mouse BaF3 cells harboring JAK2 V617F mutant assessed as inhibition of cell viability incubated for 48 hrs by CellTiterGlo assay; format: functional, cell-based; settings: BaF3, 48 h; in short: as §3
MOLM-13 = assay: Antiproliferative activity against human MOLM-13 cells harboring FLT3-ITD mutant assessed as inhibition of cell viability incubated for 48 hrs by CellTiterGlo assay; format: functional, cell-based; settings: MOLM-13, 48 h; in short: as §3
Jurkat E6.1 = assay: Antiproliferative activity against human Jurkat E6.1 cells assessed as inhibition of cell viability incubated for 48 hrs by CellTiterGlo assay; format: functional, cell-based; settings: Jurkat E6.1, 48 h; in short: as §3
MOLT-4 = assay: Antiproliferative activity against human MOLT-4 cells assessed as inhibition of cell viability incubated for 48 hrs by CellTiterGlo assay; format: functional, cell-based; settings: MOLT-4, 48 h; in short: as §3
Mus musculus = assay: In vivo inhibition of JAK2 V617F mutant in SCID Beige mouse xenografted with human SET2 cells assessed as decreased STAT5 phosphorylation at Y694 at 75 to 150 mg/kg, po administered for 18 days and measured after 3 hrs by Western blotting analysis; format: functional, organism-based; settings: dose 75-150 mg/kg, time 18.0 day
In short: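 Subcutaneous SET-2 tumors in SCID beige mice. Single oral doses of 75 or 150 mg/kg were given at about 300 mm3 tumor size; in the chronic arm, dosing ran for 18 days. Tumors were collected 3 h post-dose, lysed, and immunoblotted for pJAK2 (Y1007/8) and pSTAT5.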

[8] = Cytotoxicity against human EPC cells derived from polycythemia vera patients assessed as inhibition of cell viability incubated for 48 hrs by CellTiterGlo assay; format: toxicity, cell-based
In short: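 Erythroid progenitors expanded from PBMCs of PV patients or normal volunteers using a 2-step protocol. On day 12 of expansion, cells were exposed to compound for 48 h and viability was read by CellTiter-Glo. Day-12 cells were phenotyped by CD71/CD235A flow staining.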

[9] = molecular target: Tyrosine-protein kinase JAK2 (Homo sapiens) (UniProt O60674); settings: HEK-293T, dose 8-1000 nM, time 3.0 hrs
[10] = molecular target: Tyrosine-protein kinase JAK2 (Homo sapiens) (UniProt O60674); settings: KARPAS-1106P, dose 8-1000 nM, time 3.0 hrs
[11] = tested on: Tyrosine-protein kinase JAK2 (Homo sapiens), O60674 [V617F]; settings: SET2, dose 8-1000 nM, time 3.0 hrs
[12] = tested on: Tyrosine-protein kinase JAK2 (Homo sapiens), O60674 [V617F]; settings: HEL 92.1.7, dose 1000.0 nM, time 4-24 hrs
[13] = tested on: Tyrosine-protein kinase JAK2 (Homo sapiens), O60674 [V617F]; settings: HEL 92.1.7, dose 1000.0 nM, time 3.0 hrs
[14] = tested on: Tyrosine-protein kinase JAK2 (Homo sapiens), O60674 [V617F]; settings: HEL 92.1.7, dose 8-1000 nM, time 3.0 hrs
[15] = tested on: Tyrosine-protein kinase JAK2 (Homo sapiens), O60674 [V617F]; settings: SET2, dose 8-1000 nM, time 3.0 hrs; remark: listed apart in the source

Chain of Tyrosine-protein kinase JAK2 (Homo sapiens), O60674 [V617F] (O60674 whole entry V617F): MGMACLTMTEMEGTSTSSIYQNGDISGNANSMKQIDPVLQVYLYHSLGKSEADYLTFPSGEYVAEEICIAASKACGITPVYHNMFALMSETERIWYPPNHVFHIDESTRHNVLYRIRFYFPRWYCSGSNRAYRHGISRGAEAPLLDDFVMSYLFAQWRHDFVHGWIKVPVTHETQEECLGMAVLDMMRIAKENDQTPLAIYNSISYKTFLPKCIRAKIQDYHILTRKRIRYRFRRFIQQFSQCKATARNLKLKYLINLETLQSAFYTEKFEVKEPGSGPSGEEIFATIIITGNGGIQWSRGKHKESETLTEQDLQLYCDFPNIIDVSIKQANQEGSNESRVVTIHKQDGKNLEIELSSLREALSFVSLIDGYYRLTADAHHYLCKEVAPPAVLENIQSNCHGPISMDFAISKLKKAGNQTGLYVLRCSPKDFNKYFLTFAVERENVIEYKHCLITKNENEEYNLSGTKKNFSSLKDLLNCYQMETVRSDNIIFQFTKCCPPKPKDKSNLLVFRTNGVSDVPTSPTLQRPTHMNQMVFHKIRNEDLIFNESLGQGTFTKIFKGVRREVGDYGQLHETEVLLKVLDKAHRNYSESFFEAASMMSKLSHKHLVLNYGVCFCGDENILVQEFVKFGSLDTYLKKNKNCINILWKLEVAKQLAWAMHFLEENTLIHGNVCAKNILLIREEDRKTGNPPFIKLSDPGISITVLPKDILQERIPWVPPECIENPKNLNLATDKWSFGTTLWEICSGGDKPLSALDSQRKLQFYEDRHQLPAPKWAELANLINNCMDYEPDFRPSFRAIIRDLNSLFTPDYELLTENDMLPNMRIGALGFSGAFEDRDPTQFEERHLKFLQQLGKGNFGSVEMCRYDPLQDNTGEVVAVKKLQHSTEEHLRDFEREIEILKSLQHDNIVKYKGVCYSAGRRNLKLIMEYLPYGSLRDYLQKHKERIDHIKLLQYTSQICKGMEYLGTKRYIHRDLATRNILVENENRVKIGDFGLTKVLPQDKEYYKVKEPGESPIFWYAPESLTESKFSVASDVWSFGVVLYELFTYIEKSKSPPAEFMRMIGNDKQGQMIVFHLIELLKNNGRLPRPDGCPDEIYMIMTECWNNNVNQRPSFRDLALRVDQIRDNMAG
Chain of Tyrosine-protein kinase JAK2 (Homo sapiens) (O60674 whole entry): as the sequence (O60674 whole entry V617F) above, with F617V counted along it
Chain of Tyrosine-protein kinase JAK2 (Mus musculus), Q62120 [V617F] (Q62120 as listed by the source): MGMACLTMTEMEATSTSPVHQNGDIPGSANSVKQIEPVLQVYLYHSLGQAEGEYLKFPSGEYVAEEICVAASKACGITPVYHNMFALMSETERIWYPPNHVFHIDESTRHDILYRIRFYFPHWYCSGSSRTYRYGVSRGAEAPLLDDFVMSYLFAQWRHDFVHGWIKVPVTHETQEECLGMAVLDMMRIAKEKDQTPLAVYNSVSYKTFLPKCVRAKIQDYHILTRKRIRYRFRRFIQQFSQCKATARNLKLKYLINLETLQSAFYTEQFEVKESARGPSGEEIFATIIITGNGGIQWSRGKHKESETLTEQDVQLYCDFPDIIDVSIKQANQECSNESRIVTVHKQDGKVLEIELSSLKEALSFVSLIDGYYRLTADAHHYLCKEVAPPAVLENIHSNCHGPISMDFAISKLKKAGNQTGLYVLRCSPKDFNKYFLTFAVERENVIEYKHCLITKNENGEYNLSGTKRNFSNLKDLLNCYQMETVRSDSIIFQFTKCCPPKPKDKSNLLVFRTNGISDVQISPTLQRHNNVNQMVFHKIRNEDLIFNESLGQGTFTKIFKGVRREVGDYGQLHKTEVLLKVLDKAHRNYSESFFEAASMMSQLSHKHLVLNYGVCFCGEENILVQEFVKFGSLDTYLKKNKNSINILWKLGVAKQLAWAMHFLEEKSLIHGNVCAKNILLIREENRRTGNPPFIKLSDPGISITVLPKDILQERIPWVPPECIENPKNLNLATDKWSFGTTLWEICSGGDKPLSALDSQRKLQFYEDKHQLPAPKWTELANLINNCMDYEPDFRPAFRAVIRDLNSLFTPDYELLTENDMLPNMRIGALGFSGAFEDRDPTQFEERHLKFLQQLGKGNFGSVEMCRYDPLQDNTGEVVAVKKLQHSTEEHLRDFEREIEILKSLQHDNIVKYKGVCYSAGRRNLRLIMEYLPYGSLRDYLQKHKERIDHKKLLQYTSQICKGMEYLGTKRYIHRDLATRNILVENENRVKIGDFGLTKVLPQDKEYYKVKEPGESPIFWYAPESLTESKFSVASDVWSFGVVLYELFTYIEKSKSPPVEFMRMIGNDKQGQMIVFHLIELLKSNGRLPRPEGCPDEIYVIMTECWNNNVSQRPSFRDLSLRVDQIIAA

- inhibition [1]: Active
- inhibition [2]: Active
- EC50 (SET-2; SET-2, 16 h): 0.571 µM
- EC50 (Karpas-1106P [3]): 1.12 µM
- IC50 [6]: 2.06 µM
- IC50 (SNU-387): 2.03 µM
- IC50 (COLO 205): 2.62 µM
- IC50 (T47D): 1.28 µM
- IC50 (LNCaP): 0.917 µM
- IC50 (PC-3): 0.77 µM
- IC50 (A2780): 0.664 µM
- IC50 (Karpas-1106P [7]): 0.348 µM
- IC50 (BaF3): 0.16 µM
- IC50 (MOLM-13): 0.067 µM
- IC50 (Jurkat E6.1): 0.839 µM
- IC50 (MOLT-4): 0.75 µM
- inhibition [9]: Dose-Dependent Effect
- inhibition [10]: Active
- inhibition [11]: Active
- inhibition [12]: Tde
- inhibition [13]: Active
- inhibition [14]: Dose-Dependent Effect
- inhibition [15]: Dose-Dependent Effect
Compound: C1=N/C2=N/c3ccc(OCCN4CCCC4)c(c3)COC/C=C/COCc3cccc(c3)C(=C1)N2 [PACRITINIB]
- Activity (SET-2): Dose-Dependent Effect
- Activity (Karpas-1106P [3]): Dose-Dependent Effect
- Activity (Karpas-1106P [4]): Dose-Dependent Effect
- Activity (Karpas-1106P [5]): Dose-Dependent Effect
- IC50 (CHL-1): 1.4 µM
- IC50 (U-266): 1.35 µM
- Activity (Mus musculus): Active
- IC50 [8]: 0.26 µM
